SENP8 block-1 – inhibitors of human SENP8 protease. recombinant SENP8, Nedd8 substrate fluorescence. inhibition, % at 20 µM. actives 0.64% (n = 360,000); in the data active means inhibition mostly above about 40%, no sharp cut-off; inactive means mostly below about 27%
SENP8 block-2 – SENP8 protease inhibition. purified SENP8, Z-RLRGG-aminoluciferin cleavage, luminescence. inhibition, % at 10 µM. AID 2540. actives 1.2% (n = 330,000); in the data active means inhibition above about 50%
SENP7 inh – SENP7 protease inhibition; AID 434973; actives 1.5% (n = 330,000); recombinant SENP7, Z-RLRGG-aminoluciferin luminescence, 40 min; inhibition, % at 5 µM; Q9BQF6;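 active means inhibition above about 50% at the single test dose, limit read from the data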;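 further: plate controls were DMSO with enzyme for no effect and no enzyme buffer wells for full effect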
Target sequence (Q9BQF6 706-1050 limits assumed): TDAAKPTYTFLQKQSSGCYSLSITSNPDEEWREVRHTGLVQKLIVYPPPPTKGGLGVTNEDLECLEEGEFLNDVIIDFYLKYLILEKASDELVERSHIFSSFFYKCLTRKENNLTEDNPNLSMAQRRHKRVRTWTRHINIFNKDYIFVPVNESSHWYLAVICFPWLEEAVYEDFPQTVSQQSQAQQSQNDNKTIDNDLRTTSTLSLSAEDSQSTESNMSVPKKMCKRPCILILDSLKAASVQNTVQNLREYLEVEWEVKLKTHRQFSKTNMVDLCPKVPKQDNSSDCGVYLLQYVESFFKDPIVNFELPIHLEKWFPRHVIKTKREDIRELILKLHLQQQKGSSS
SENP6 block – blocks the human protease SENP6; inhibition, % at 10 µM; AID 2599; actives 1.8% (n = 330,000); Recombinant SENP6 catalytic domain, aminoluciferin luminescence;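 active means inhibition above about 50% at the single tested dose, limit read from the data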;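 further: plate controls were DMSO wells with enzyme for no effect and DMSO wells lacking enzyme for full effect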
NRP1-CendR mod – alters CendR peptide binding to human NRP-1. FAM-RPARPAR peptide binding to NRP-1, fluorescence polarization. inhibition, % at 25 µM. actives 0.85% (n = 360,000). AID 602438;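 active means inhibition or corrected inhibition above about 18%, plus a signal ratio from 0.5 to 1.5, limit read from the data, passing the limit was not always enough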
SENP1 inh – inhibitors of human SENP1 SUMO protease catalytic domain; Q9P0U3; recombinant SENP1 catalytic domain, CyPet-SUMO1-YPet FRET cleavage; inhibition, % at 10 µM; actives 0.21% (n = 360,000); AID 624204;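 active means inhibition at least 30% at 10 µM, raw YFP signal under a set limit, fluorescence ratio 0.5 to 1.5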;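 further: 0% = enzyme with DMSO and 100% = no enzyme wells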
Target sequence (Q9P0U3 419-644 limits assumed): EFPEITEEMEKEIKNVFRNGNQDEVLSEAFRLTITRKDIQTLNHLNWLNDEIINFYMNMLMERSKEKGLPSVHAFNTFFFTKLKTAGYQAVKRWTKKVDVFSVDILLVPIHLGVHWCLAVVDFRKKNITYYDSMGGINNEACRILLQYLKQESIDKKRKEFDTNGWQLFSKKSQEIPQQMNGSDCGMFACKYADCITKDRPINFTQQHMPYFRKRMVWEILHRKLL
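Test system: recombinant human SENP1 catalytic domain, His6-tagged / Medium: pH 8 Tris buffer with EDTA, NaCl, BME, BSA, NP40, catalase / Also added: SUMO1 FRET substrate flanked by Cypet and Ypet, 25 nM / Times: 50 min reaction at room temperature / Signal: FRET, CFP and YFP emission / Control set: no-enzyme low control and enzyme-plus-DMSO high control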
Numbers without * were called inactive; nt = no result shown. Compounds with a hit are over-represented: about 3.3% of the library has one in this group of screens.

SMILES	SENP8 block-1	SENP8 block-2	SENP7 inh	SENP6 block	NRP1-CendR mod	SENP1 inh
CCOc1ccc(NC(=O)CN2C(=O)C(C)SC(C)C2=O)cc1 (stereo unspecified)	20	-13	13	0	25*	2
COc1ccc(C2=C/C(=C\c3ccc(OC(C)=O)cc3)C(=O)O2)cc1	-135	3	1	-2	108*	-35
Cn1cccc1C(=O)c1ccc(Cl)cc1Cl	15	-2	-3	-4	4	-1
CC1=NN(c2ccccc2)C(=O)/C1=C\C=C1/N(C)c2ccccc2C1(C)C	47*	0	5	12	-124	48*
CC[n+]1ccccc1/C=C/c1ccc(N(C)C)cc1	28	nt	nt	nt	-144	87*
Nc1nc(N)c(N=Nc2ccc(C(=O)O)cc2)c(N)n1	30	-19	-17	-50	-4	0
Cc1nc2sc(-c3ccccc3)cc2c(=O)n1N	-58	96*	99*	95*	0	0
COc1ccccc1/C=C1\SC(=S)N(CCC(=O)N2CCCCC2CCO)C1=O (stereo unspecified)	51*	0	-5	2	-10	-11
Cc1ccc(C(=O)/C=C/NCc2ccc(F)cc2)cc1	-8	-6	2	-18	36*	-30
Cc1cc(=O)[nH]c(N/N=C/c2c(C)nn(-c3ccccc3)c2Cl)n1	30	0	-4	6	1	0
CCCCCCCCNS(=O)(=O)CCNCc1ccccc1OC	-3	nt	nt	nt	2	3
CC(C)(C)c1ccc(CC(=O)N2CCC2(C)C(=O)NS(=O)(=O)c2ccc(F)cc2F)cc1 (stereo unspecified)	11	nt	nt	nt	-8	0
O=C(COC(=O)c1ccc(Br)o1)NCc1ccc2c(c1)OCO2	8	-6	-3	2	5	2
Cc1noc(C)c1COc1ccc(C(=O)Nc2ccccc2)cc1	11	-7	-8	-26	16	-1
O=C(COC(=O)c1ccccn1)c1ccc([N+](=O)[O-])cc1	17	-1	-6	9	22*	5
COc1ccc(NS(=O)(=O)c2cc([N+](=O)[O-])ccc2N/N=C\c2c(C)[nH]c3ccccc23)cc1	47*	16	4	-1	-138	12
Cc1nc(CSc2ccc(Br)cc2)cs1	9	-1	4	19	20*	1
CC(=O)NNC(=O)CN1C(=O)/C(=C/c2ccccc2)SC1=S	17	-10	-6	-6	11	0
CC(C)(CNC(=O)Cc1ccc(NS(=O)(=O)c2cccc(C(F)(F)F)c2)cc1)N1CCOCC1	10	-4	4	-6	0	0
COc1ccc(C(C)(C)C)cc1NC(=O)CCc1c(C)noc1C	1	11	-2	-2	28*	1
C=CCN(CC=C)C(=O)C1CC(=O)N(c2ccc(Br)cc2)C1 (stereo unspecified)	14	-5	-1	-1	30*	-1
O=C1[C@H]2[C@@H](/C=C/c3ccccc3)N3C(=O)CN(Cc4ccccn4)C(=O)[C@@]3(Cc3ccccc3)[C@H]2C(=O)N1c1ccccc1	2	3	6	9	-10	-2
c1ccc(-n2nnnc2CN2CCOCC2)cc1	9	-12	-12	-23	-8	2
O=C(/C=C/c1ccccc1)c1ccccn1	-39	3	-6	34	37*	-24
O=C(O)c1cccc(C(=O)c2cccc(C(=O)O)c2)c1	8	16	6	0	8	2
SMILES	SENP8 block-1	SENP8 block-2	SENP7 inh	SENP6 block	NRP1-CendR mod	SENP1 inh
CNC(=O)[C@@H]1CCC(=O)N1	26	-10	-12	-14	19	2
O=Cc1ccc(-c2ccccc2C(=O)O)o1	-58	-1	6	1	35*	-1
COCCN1C(=O)CCC1(C)c1nnnn1-c1ccc2c(c1)OCCO2 (stereo unspecified)	11	nt	nt	nt	0	3
CC(C)(C)OC(=O)[C@H](CCCCN)NC(=O)c1nc[nH]c1C(=O)N[C@@H](CCCCN)C(=O)OC(C)(C)C	14	3	-1	0	21*	1
c1ccc(-c2nc(C3CCCCC3)c3sccc3n2)cc1	10	-6	-7	-11	28*	4
C=C1c2cccc(O)c2C(O)=C2C(=O)[C@]3(O)C(O)=C(C(N)=O)C(=O)[C@@H](N(C)C)[C@@H]3[C@@H](O)[C@H]12	36	0	1	-3	13	31*
CCc1ccc(NC(=S)N2CCN(C)CC2)cc1	0	-3	0	-16	21*	2
O=C(c1cccs1)N1CC=C(c2ccccc2)CC1	13	-17	-9	-17	17*	1
COc1[nH]c(/N=C/c2ccccc2)c(C#N)c1C#N	-34	-1	-9	-17	-3	70*
CC(CSC(=O)c1ccccc1)C(=O)N1c2ccccc2CC1C(=O)O (stereo unspecified)	-15	nt	nt	nt	-6	-2
CCCCNC(=O)C1C(c2ccc(C(F)(F)F)cc2)=Nc2ccccc2N1C(=O)c1cccc(C(F)(F)F)c1 (stereo unspecified)	8	nt	nt	nt	8	3
O=C(N/N=C/c1ccc2c(c1)OCO2)c1cc(-c2ccccc2)nc2ccccc12	-13	-2	3	-5	26*	-1
CCN1CCN(C(=S)NC(=O)c2cccc(Br)c2)CC1	-2	-10	-1	-13	43*	-6
COc1ccc2c(-c3cc4ccc(OCc5ccc(F)cc5)cc4oc3=O)cc(=O)oc2c1	-424	nt	nt	nt	-7	-5
CC1(c2nnnn2Cc2ccccc2)CCC(=O)N1CCc1ccccc1F (stereo unspecified)	29	nt	nt	nt	8	2
Cc1ccc(C(=O)NN2C(=O)/C(=C/c3cn(C)c4ccccc34)SC2=S)cc1	42*	nt	nt	nt	-36	-26
Cc1[nH]c(N=Nc2ccccc2)nc1N=Nc1ccccc1	68*	-6	1	-31	0	6
Cc1cc(C(=O)COC(=O)Cn2c(C(F)(F)F)nc3ccccc32)c(C)n1Cc1ccco1	20	-1	0	-19	20*	1
CNC(=O)NC(=O)C(C)OC(=O)c1c(C)noc1C (stereo unspecified)	-6	-9	-10	-2	43*	2
O=C1NC[C@H](CCCCN2CCN(CCc3ccc(O)cc3)C(=O)C2=O)N(CCC2CCCCC2)C1=O	12	nt	nt	nt	5	-2
O=C(NN=Cc1ccccc1Cl)c1ccccc1	20	nt	nt	nt	7	1
Cc1ccccc1-c1noc(-c2ccccc2C(=O)N2CCCC2)n1	14	-1	1	-1	20*	1
Cc1nc2c(OCCOc3ccccc3)cccn2c1N(C)C(=O)CCC1CCCC1	3	nt	nt	nt	22	-3
O=C(NNS(=O)(=O)c1ccccc1[N+](=O)[O-])c1ccccc1Cl	13	-9	-7	-2	4	1
O=C(O)c1cc(NCc2ccc(F)cc2)ccc1N1CCOCC1	-144	-6	0	1	46*	3

From PubChem BioAssay
